Measured values from ChEMBL document CHEMBL5357047, “The development of thymol-isatin hybrids as broad-spectrum antibacterial agents with potent anti-MRSA activity” (RSC Med Chem, 2024).
In brackets after ≈: the same amount, converted by molar mass. Activity calls are given as the source filed them. The calls are words filed in the database; no cut-off is given here.

Legend:
[1] = system: Staphylococcus aureus; experiment: Antibacterial activity against Staphylococcus aureus MTCC 740 assessed as inhibition of bacterial growth at 50 uM measured after 48 hrs by agar well diffusion method; type: functional; conditions: read-out: IZ
[2] = system: Staphylococcus aureus; experiment: Antibacterial activity against Methicillin-resistant Staphylococcus aureus ATCC 33591 assessed as inhibition of bacterial growth at 50 uM measured after 48 hrs by agar well diffusion method; type: functional; conditions: read-out: IZ
Summary of the method: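 Agar well diffusion on Mueller Hinton agar seeded with bacteria at 0.5 McFarland. […] Incubated 48 h at 37 °C aerobically; zone of inhibition diameter (mm) measured. Triplicate.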

[3] = system: Enterococcus faecalis; experiment: Antibacterial activity against Enterococcus faecalis MTCC 439 assessed as inhibition of bacterial growth at 50 uM measured after 48 hrs by agar well diffusion method; type: functional; conditions: read-out: IZ
[4] = system: Enterococcus faecalis; experiment: Antibacterial activity against clinically isolated Enterococcus faecalis RBRJ015 assessed as inhibition of bacterial growth at 50 uM measured after 48 hrs by agar well diffusion method; type: functional; conditions: read-out: IZ
[5] = system: Klebsiella pneumoniae; experiment: Antibacterial activity against clinically isolated Klebsiella pneumoniae RBRJ019 assessed as inhibition of bacterial growth at 50 uM measured after 48 hrs by agar well diffusion method; type: functional; conditions: read-out: IZ
[6] = system: Pseudomonas aeruginosa; experiment: Antibacterial activity against Pseudomonas aeruginosa MTCC 424 assessed as inhibition of bacterial growth at 50 uM measured after 48 hrs by agar well diffusion method; type: functional; conditions: read-out: IZ
[7] = system: Staphylococcus aureus; experiment: Antibacterial activity against Methicillin-resistant Staphylococcus aureus ATCC 33591 assessed as inhibition of bacterial growth measured after 48 hrs by broth microdilution method; type: functional
[8] = system: Staphylococcus aureus; experiment: Bactericidal activity against Staphylococcus aureus MTCC 740 assessed as inhibition of bacterial growth measured after 48 hrs by agar plate method; type: functional
Summary of the method: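 MBC: aliquots from microdilution wells without colour change subcultured on drug-free Mueller Hinton agar, 48 h at 37 °C aerobically. MBC is the lowest concentration with no visible growth. Triplicate.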

[9] = system: Staphylococcus aureus; experiment: Bactericidal activity against clinically isolated Staphylococcus aureus RBRJ010 assessed as inhibition of bacterial growth measured after 48 hrs by agar plate method; type: functional
Summary of the method: (§1)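 MBC: 10 μL from wells showing no INT colour change after broth microdilution subcultured on drug-free Mueller Hinton agar, 48 h at 37 °C aerobically; lowest concentration with no visible growth taken as MBC (μM). Triplicate.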

[10] = system: Staphylococcus epidermidis; experiment: Bactericidal activity against Staphylococcus epidermidis MTCC 435 assessed as inhibition of bacterial growth measured after 48 hrs by agar plate method; type: functional; summary of the method: as §1
[11] = Cytotoxicity against mouse L929 cells assessed as reduction in cell viability measured after 72 hrs by MTT assay; type: toxicity, cell-based
Summary of the method: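 L929 cells (ATCC) grown in DMEM with 10% FBS and penicillin/streptomycin at 37 °C, 5% CO2; seeded at 5 × 10^3 cells per well and exposed to serial dilutions for 72 h, paclitaxel as positive control. MTT (5 mg mL−1), formazan dissolved in DMSO, absorbance at 490 nm; viability relative to control after blank subtraction; IC50 in μM.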

[12] = system: Staphylococcus aureus; experiment: Anti-biofilm activity against Methicillin-resistant Staphylococcus aureus assessed as reduction in biofilm formation at 1XMIC measured after 48 hrs by crystal violet staining based analysis; type: functional
Summary of the method: (§2)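 Non-adherent cells washed off with water, stained with 0.5% crystal violet 30 min at 25 °C, dye eluted with 95% ethanol, OD 545 nm. Reported as % reduction versus untreated control. Triplicate.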

[13] = system: Staphylococcus aureus; experiment: Anti-biofilm activity against Methicillin-resistant Staphylococcus aureus assessed as reduction in biofilm formation at 2XMIC measured after 48 hrs by crystal violet staining based analysis; type: functional; summary of the method: as §2
[14] = system: Staphylococcus aureus; experiment: Anti-biofilm activity against Methicillin-resistant Staphylococcus aureus assessed as biofilm substrate coverage at 1XMIC measured after 48 hrs by crystal violet staining based phase contrast microscopy (reference value: 81.43+/-3.57%); type: functional
[15] = system: Staphylococcus aureus; experiment: Anti-biofilm activity against Methicillin-resistant Staphylococcus aureus assessed as biofilm substrate coverage at 2XMIC measured after 48 hrs by crystal violet staining based phase contrast microscopy (reference value: 81.43+/-3.57%); type: functional
[16] = system: Staphylococcus aureus; experiment: Anti-biofilm activity against Methicillin-resistant Staphylococcus aureus assessed as reduction in integrated density of biofilms at 1/2 to 2XMIC measured after 48 hrs by Syto-9 staining based fluorescence microscopy; type: functional, organism-based
Summary of the method: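 After PBS washes, stained with SYTO-9 ([…]) 15 min at 25 °C and imaged by fluorescence microscopy (excitation 480 nm). Integrated density quantified from images. Triplicate, mean ± SD.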

[17] = target: T1, 4,4'-diapophytoene synthase (Staphylococcus aureus) (UniProt A9JQL9); experiment: Inhibition of CrtM in Methicillin-resistant Staphylococcus aureus assessed as inhibition of staphyloxanthin production at 1/4 to 1/16XMIC measured after 48 hrs
T1 sequence (whole entry): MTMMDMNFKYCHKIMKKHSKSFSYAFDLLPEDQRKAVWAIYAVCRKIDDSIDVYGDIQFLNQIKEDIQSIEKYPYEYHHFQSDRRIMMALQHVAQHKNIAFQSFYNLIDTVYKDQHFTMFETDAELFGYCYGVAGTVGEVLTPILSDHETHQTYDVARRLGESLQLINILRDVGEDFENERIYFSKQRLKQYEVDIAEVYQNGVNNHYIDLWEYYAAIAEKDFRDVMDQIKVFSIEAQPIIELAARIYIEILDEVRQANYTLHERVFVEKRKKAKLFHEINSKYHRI

[18] = target: T1, 4,4'-diapophytoene synthase (Staphylococcus aureus); experiment: Inhibition of CrtM in Methicillin-resistant Staphylococcus aureus assessed as inhibition of staphyloxanthin production by measuring reduction in 4,4'-diapophytoene level at 1/4XMIC measured after 24 hrs by spectroscopic analysis
Summary of the method: (§3)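 Cells pelleted, PBS-washed, extracted overnight in methanol at 37 °C. Supernatant absorbance read at 462 nm (staphyloxanthin), 286 nm (4,4′-diapophytoene), 435 nm (4,4′-diaponeurosporene) or 455 nm (4,4′-diaponeurosporenic acid). % inhibition = (control − treated)/control × 100.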

[19] = target: T1, 4,4'-diapophytoene synthase (Staphylococcus aureus); experiment: Inhibition of CrtM in Methicillin-resistant Staphylococcus aureus assessed as inhibition of staphyloxanthin production by measuring reduction in 4,4'-diaponeurosporene level at 1/4XMIC measured after 24 hrs by spectroscopic analysis; summary of the method: as §3
[20] = target: T1, 4,4'-diapophytoene synthase (Staphylococcus aureus); experiment: Inhibition of CrtM in Methicillin-resistant Staphylococcus aureus assessed as inhibition of staphyloxanthin production by measuring reduction in 4,4'-diaponeurosporenic acid level at 1/4XMIC measured after 24 hrs by spectroscopic analysis; summary of the method: as §3
[21] = target: T1, 4,4'-diapophytoene synthase (Staphylococcus aureus); experiment: Inhibition of CrtM in Methicillin-resistant Staphylococcus aureus assessed as reduction in staphyloxanthin level at 1/4XMIC measured after 24 hrs by spectroscopic analysis; summary of the method: as §3
[22] = Toxicity against Galleria mellonella assessed as metabolic activity of larva at 20 mg/kg measured every 12 hrs for 120 hrs; type: organism-based; conditions: in vivo
Summary of the method: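 Uninfected Galleria mellonella larvae (0.2–0.4 g, ten per group) given 20 mg kg−1 compound, alongside untreated, PBS and PBS + 2% DMSO vehicle controls; held at 37 °C and checked every 12 h for 120 h. Larvae that turned black and gave no response to stimulus counted dead; percentage survival recorded.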

[23] = Toxicity against Galleria mellonella assessed as survival rate of larva at 20 mg/kg measured every 12 hrs for 120 hrs; type: organism-based; conditions: in vivo
Summary of the method: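 Uninfected Galleria mellonella larvae (0.2–0.4 g, 10 per group) given 20 mg kg−1. Controls: untreated, PBS, and PBS + 2% DMSO vehicle. Held at 37 °C and monitored every 12 h for 120 h; larvae that were black and unresponsive counted dead. Percentage survival plotted.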

For `Cc1ccc(C(C)C)c(OCc2cn(CCCN3C(=O)C(=O)c4ccccc43)nn2)c1`, which zone of inhibition at 50 µM [1] is on record?
The zone of inhibition at 50 µM was 28.6 mm.

And the zone of inhibition at 50 µM [2]?
The zone of inhibition at 50 µM was 27.5 mm.

And the zone of inhibition at 50 µM [3]?
Its zone of inhibition at 50 µM is 18.5 mm.

What about the zone of inhibition at 50 µM [4] of the same compound?
Its zone of inhibition at 50 µM is 20.2 mm.

What about the zone of inhibition at 50 µM [5] of the same compound?
The zone of inhibition at 50 µM was 20.2 mm.

What about the zone of inhibition at 50 µM [6] of the same compound?
The zone of inhibition at 50 µM was 22.3 mm.

What about the MIC [7] of the same compound?
Its MIC is 3.9 µM (≈ 1.63 µg/mL).

What about the MBC [8] of the same compound?
The MBC was 3.9 µM (≈ 1.63 µg/mL).

What about the MBC [9] of the same compound?
The MBC was 3.9 µM (≈ 1.63 µg/mL).

And the MBC [10]?
Its MBC is 7.8 µM (≈ 3.26 µg/mL).

What about the IC50 at 72 h [11] of the same compound?
The IC50 at 72 h was 125 µM.

What about the “inhibition (INH)” value [12] of the same compound?
Its value is 89.63%.

And the “inhibition (INH)” value [13]?
The value was 96.21%.

What about the Activity [14] of the same compound?
Its Activity is 5.11%.

What about the Activity [15] of the same compound?
The Activity was 1.83%.

And the Activity [16]?
Its Activity is “Active”.

And the inhibition [17]?
The inhibition was “Dose-Dependent Effect”.

And the inhibition [18]?
Its inhibition is 86%.

And the inhibition [19]?
The inhibition was 85%.

What about the inhibition [20] of the same compound?
Its inhibition is 86%.

What about the inhibition [21] of the same compound?
The inhibition was 86%.

And the Activity [22]?
Its Activity is “Non-Toxic”.

And the survival at 120 h [23]?
The survival at 120 h was 90%.
